Laboratory results taken from ChEMBL document CHEMBL4725349, “Discovery of First-in-Class Protein Arginine Methyltransferase 5 (PRMT5) Degraders” (J Med Chem, 2020).
Active and inactive are the calls of the source. The calls are words filed in the database; no cut-off is given here.

Tests used:
[1] = target: T1, von Hippel-Lindau disease tumor suppressor/Protein arginine N-methyltransferase 5 (Homo sapiens, UniProt O14744+P40337); assay: Induction of VHL-mediated PRMT5 degradation in human MCF7 cells at 0.2 to 5 uM incubated for 6 days by Western blot analysis; assay type: cell-based; conditions: dose microM 0.2-5, time 6.0 day
In short: (§1)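 MCF-7 cells treated 6 d (0.2, 1 and 5 μM for initial screen, or indicated concentrations). RIPA lysates immunoblotted for PRMT5. Band intensity quantified by densitometry to derive DC50 and Dmax as mean ± SD from three independent experiments; screening blots representative of at least two.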
Target sequence in this assay (O14744 whole entry, looked up): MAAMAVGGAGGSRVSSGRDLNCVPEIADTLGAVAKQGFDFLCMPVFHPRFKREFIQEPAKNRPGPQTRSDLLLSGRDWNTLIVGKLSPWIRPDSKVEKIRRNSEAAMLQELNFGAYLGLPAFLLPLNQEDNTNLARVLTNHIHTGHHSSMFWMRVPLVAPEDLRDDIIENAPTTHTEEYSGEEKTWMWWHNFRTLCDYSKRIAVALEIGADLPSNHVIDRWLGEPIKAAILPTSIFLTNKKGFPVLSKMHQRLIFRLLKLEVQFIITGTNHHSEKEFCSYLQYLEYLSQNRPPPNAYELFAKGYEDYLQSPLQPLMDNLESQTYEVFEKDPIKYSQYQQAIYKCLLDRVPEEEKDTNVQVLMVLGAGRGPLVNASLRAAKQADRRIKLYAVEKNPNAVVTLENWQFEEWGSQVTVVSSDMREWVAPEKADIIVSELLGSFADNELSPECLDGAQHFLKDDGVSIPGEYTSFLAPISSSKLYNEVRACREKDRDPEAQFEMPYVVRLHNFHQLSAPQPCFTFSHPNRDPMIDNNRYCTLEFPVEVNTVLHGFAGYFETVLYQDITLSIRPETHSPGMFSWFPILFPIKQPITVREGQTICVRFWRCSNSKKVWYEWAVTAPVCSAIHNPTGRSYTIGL
Target sequence in this assay (P40337 whole entry, looked up): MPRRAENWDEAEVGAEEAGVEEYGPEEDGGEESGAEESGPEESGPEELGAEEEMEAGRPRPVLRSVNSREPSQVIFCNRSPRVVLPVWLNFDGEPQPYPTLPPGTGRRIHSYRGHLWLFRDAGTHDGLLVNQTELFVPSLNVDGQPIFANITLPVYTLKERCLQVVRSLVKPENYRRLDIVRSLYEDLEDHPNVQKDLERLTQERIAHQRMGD

[2] = target: T1, von Hippel-Lindau disease tumor suppressor/Protein arginine N-methyltransferase 5; assay: Induction of VHL-mediated PRMT5 degradation in human MCF7 cells at 5 uM incubated for 6 days by Western blot analysis; assay type: cell-based; conditions: time 6.0 day; in short: as §1
Target sequence in this assay (O14744 whole entry, looked up): as the sequence (O14744 whole entry, looked up) above
Target sequence in this assay (P40337 whole entry, looked up): as the sequence (P40337 whole entry, looked up) above

[3] = target: T1, von Hippel-Lindau disease tumor suppressor/Protein arginine N-methyltransferase 5; assay: Induction of VHL-mediated PRMT5 degradation in human MCF7 cells assessed as reduction in SDMA level incubated for 6 days by Western blot analysis; assay type: cell-based; conditions: dose microM 0.1-3, time 6.0 day
In short: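 SDMA read-out: MCF-7 cells given 0.1, 0.3, 1 or 3.0 μM for 6 d; global symmetric dimethylarginine detected on western blot with anti-SDMA antibody.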
Target sequence in this assay (O14744 whole entry, looked up): as the sequence (O14744 whole entry, looked up) above
Target sequence in this assay (P40337 whole entry, looked up): as the sequence (P40337 whole entry, looked up) above

Jurkat [4] = assay: Antiproliferative activity against human Jurkat cells assessed as reduction in cell viability at 0.1 to 10 uM supplemented with fresh medium containing compound every other day for 6 days by CellTiter-Glo assay; assay type: functional, cell-based; conditions: dose microM 0.1-10, time 6.0 day
In short: (§2)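 HeLa, A549 and A172 grown in DMEM + 10% FBS; Jurkat in RPMI 1640 + 10% FBS; all at 37 °C, 5% CO2. Cells seeded, then treated 6 d with test agent, medium plus compound renewed every other day. Viability read by CellTiter-Glo and normalized to DMSO-treated cells; mean ± SD, n = 3.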

HeLa [5] = assay: Antiproliferative activity against human HeLa cells assessed as reduction in cell viability at 0.1 to 10 uM supplemented with fresh medium containing compound every other day for 6 days by CellTiter-Glo assay; assay type: functional, cell-based; conditions: dose microM 0.1-10, time 6.0 day; in short: as §2
A 172 [6] = assay: Antiproliferative activity against human A172 cells assessed as reduction in cell viability at 0.1 to 10 uM supplemented with fresh medium containing compound every other day for 6 days by CellTiter-Glo assay; assay type: functional, cell-based; conditions: dose microM 0.1-10, time 6.0 day; in short: as §2
A549 [7] = assay: Antiproliferative activity against human A549 cells assessed as reduction in cell viability at 0.1 to 10 uM supplemented with fresh medium containing compound every other day for 6 days by CellTiter-Glo assay; assay type: functional, cell-based; conditions: dose microM 0.1-10, time 6.0 day; in short: as §2
Jurkat [8] = assay: Antiproliferative activity against human Jurkat cells assessed as reduction in cell viability supplemented with fresh medium containing compound every other day for 6 days by CellTiter-Glo assay; assay type: functional, cell-based; conditions: dose microM 0.1-10, time 6.0 day; in short: as §2
[9] = Plasma concentration in Swiss albino mouse at 150 mg/kg, ip administered as single dose measured after 12 hrs post dose by LC-MS/MS method; assay type: ADME, organism-based
In short: (§3)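 Male Swiss albino mice received one 150 mg/kg IP dose in normal saline. Blood drawn under light isoflurane at 0.25, 0.5, 1, 2, 6 and 12 h, three mice per time point. Plasma acetonitrile-precipitated and quantified by LC-MS/MS (LLOQ 9.25 ng/mL); clinical signs observed.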

MCF7 = assay: Antiproliferative activity against human MCF7 cells incubated for 6 days by CellTiter-Glo assay; assay type: functional, cell-based; conditions: dose microM 0.1-10, time 6.0 day
In short: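 MCF-7 in DMEM + 10% FBS at 37 °C, 5% CO2. Cells exposed to graded concentrations for 6 d, medium with compound refreshed every other day. CellTiter-Glo luminescence, expressed as viability relative to DMSO control; mean ± SD, n = 3.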

[10] = Toxicity in Swiss albino mouse assessed as effect on clinical signs at 150 mg/kg, ip; assay type: organism-based; conditions: in vivo; in short: as §3
[11] = target: von Hippel-Lindau disease tumor suppressor/Agrin (Homo sapiens) (UniProt P40337+O00468); assay: Induction of VHL-mediated AGRN degradation in human MCF7 cells at 5 uM supplemented with fresh medium containing compound every 2 days for 5 days by LC-MS based LFQ global proteomics analysis; assay type: cell-based; conditions: time 5.0 day
von Hippel-Lindau disease tumor suppressor/Agrin (Homo sapiens), sequence (O00468 whole entry, looked up): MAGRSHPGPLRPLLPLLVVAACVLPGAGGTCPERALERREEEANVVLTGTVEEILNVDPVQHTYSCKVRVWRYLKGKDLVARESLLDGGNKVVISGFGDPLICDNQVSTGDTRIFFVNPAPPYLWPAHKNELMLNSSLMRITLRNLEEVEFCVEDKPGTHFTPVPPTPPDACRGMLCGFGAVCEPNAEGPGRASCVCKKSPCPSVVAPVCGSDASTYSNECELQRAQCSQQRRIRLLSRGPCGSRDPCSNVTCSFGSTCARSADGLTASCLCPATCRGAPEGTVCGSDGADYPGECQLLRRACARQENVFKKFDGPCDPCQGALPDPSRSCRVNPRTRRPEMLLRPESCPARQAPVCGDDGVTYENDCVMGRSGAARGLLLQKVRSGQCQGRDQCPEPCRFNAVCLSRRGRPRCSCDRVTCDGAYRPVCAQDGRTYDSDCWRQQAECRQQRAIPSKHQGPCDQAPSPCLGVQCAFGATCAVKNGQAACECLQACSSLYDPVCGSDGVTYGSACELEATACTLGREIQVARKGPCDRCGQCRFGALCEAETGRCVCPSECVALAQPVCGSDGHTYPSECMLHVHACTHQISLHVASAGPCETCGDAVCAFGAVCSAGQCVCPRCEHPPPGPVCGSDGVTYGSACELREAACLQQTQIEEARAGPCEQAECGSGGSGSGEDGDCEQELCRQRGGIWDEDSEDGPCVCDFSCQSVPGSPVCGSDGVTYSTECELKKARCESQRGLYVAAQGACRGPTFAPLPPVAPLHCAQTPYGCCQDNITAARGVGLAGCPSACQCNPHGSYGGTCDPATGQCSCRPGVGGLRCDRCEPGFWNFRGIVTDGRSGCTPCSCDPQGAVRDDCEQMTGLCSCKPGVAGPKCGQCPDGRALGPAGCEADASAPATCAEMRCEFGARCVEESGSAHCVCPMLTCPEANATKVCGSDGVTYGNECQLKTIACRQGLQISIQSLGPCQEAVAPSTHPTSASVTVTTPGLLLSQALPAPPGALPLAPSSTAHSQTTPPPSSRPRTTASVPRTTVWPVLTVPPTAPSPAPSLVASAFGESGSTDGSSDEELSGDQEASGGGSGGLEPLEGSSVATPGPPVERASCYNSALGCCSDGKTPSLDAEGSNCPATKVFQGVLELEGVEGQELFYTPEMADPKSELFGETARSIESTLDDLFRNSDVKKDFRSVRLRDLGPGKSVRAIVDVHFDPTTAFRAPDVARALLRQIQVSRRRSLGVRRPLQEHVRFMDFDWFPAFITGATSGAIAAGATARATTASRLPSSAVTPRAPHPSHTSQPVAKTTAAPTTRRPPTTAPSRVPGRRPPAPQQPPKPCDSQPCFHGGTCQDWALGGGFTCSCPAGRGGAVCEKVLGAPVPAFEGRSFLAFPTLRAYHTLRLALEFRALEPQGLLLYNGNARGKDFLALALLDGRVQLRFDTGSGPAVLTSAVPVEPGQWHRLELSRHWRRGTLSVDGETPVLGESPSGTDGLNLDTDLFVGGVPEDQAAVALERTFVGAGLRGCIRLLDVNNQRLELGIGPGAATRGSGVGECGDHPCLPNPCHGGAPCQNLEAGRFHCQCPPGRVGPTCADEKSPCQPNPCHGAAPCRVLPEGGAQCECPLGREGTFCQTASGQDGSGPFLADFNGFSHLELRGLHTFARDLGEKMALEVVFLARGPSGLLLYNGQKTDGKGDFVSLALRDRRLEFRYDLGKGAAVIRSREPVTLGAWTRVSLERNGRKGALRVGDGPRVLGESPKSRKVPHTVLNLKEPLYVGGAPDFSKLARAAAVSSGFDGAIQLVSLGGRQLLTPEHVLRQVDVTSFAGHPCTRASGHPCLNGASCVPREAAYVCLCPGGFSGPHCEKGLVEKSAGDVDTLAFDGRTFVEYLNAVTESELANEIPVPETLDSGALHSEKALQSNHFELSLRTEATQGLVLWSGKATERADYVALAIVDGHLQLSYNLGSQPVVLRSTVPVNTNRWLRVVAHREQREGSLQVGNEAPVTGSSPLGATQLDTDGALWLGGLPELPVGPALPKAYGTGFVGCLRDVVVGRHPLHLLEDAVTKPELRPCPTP
von Hippel-Lindau disease tumor suppressor/Agrin (Homo sapiens), sequence (P40337 whole entry, looked up): as the sequence (P40337 whole entry, looked up) above
In short: (§4)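 MCF-7 cells given 5 μM compound or DMSO for 5 d, with fresh medium plus compound every 48 h; two biological replicates. Lysis in 8 M urea/50 mM Tris pH 8.0, DTT reduction, iodoacetamide alkylation, overnight trypsin digestion. Peptides run on nanoLC-Q-Exactive HF-X, 130 min gradient. Label-free quantitation; fold changes tested by two-sample t test.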

[12] = target: T1, von Hippel-Lindau disease tumor suppressor/Protein arginine N-methyltransferase 5; assay: Induction of VHL-mediated PRMT5 degradation in human MCF7 cells assessed as PRMT5 level at 5 uM incubated for 7 days in presence of neddylation inhibitor MLN4924 by Western blot analysis relative to control; assay type: cell-based; conditions: time 7.0 day
Target sequence in this assay (O14744 whole entry, looked up): as the sequence (O14744 whole entry, looked up) above
Target sequence in this assay (P40337 whole entry, looked up): as the sequence (P40337 whole entry, looked up) above

PRMT5/MEP50 complex = PRMT5/MEP50 complex (Homo sapiens, UniProt O14744); assay: Inhibition of human PRMT5/MEP50 assessed as reduction in methyltransferase activity using histone 4 peptide as substrate in presence of [3H]SAM incubated for 30 mins; assay type: protein-complex assay
PRMT5/MEP50 complex, sequence (O14744 whole entry): as the sequence (O14744 whole entry, looked up) above
PRMT5/MEP50 complex, sequence (Q9BQA1 whole entry, further chain): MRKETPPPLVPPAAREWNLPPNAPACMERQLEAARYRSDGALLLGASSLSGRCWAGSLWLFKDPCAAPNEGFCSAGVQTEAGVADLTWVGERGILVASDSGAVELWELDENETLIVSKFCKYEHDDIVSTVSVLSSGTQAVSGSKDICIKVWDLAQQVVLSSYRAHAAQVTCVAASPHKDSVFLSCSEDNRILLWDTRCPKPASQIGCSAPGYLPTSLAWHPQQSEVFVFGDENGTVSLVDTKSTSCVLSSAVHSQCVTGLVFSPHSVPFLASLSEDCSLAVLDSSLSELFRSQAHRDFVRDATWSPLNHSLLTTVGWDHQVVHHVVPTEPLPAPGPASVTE
In short: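 Radiometric FlashPlate assay tracking transfer of the 3H-methyl group from SAM (1 μM) to biotinylated H4 (1–15) peptide by human PRMT5/MEP50 (5 nM). Compounds were preincubated with enzyme and substrate for 20 min at rt. They were tested at 10 concentrations in threefold serial dilution from 5 μM, in duplicate. IC50 is reported as mean ± SD.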

[13] = target: T1, von Hippel-Lindau disease tumor suppressor/Protein arginine N-methyltransferase 5; assay: Induction of VHL-mediated PRMT5 degradation in human Jurkat cells at 5 uM incubated for 6 days by Western blot analysis; assay type: cell-based; conditions: time 6.0 day
In short: (§5)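 HeLa, A549, A172 and Jurkat cells exposed to 5 μM for 6 d. Lysis in RIPA buffer with protease inhibitors, then SDS-PAGE, PVDF transfer and immunoblot for PRMT5 with β-actin loading control, ECL detection. Representative of two independent experiments.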
Target sequence in this assay (O14744 whole entry, looked up): as the sequence (O14744 whole entry, looked up) above
Target sequence in this assay (P40337 whole entry, looked up): as the sequence (P40337 whole entry, looked up) above

[14] = target: von Hippel-Lindau disease tumor suppressor/Methylosome protein WDR77 (Homo sapiens) (UniProt Q9BQA1+P40337); assay: Induction of VHL-mediated WDR77 degradation in human MCF7 cells at 5 uM supplemented with fresh medium containing compound every 2 days for 5 days by LC-MS based LFQ global proteomics analysis; assay type: cell-based; conditions: time 5.0 day; in short: as §4
von Hippel-Lindau disease tumor suppressor/Methylosome protein WDR77 (Homo sapiens), sequence (P40337 whole entry, looked up): as above
von Hippel-Lindau disease tumor suppressor/Methylosome protein WDR77 (Homo sapiens), sequence (Q9BQA1 whole entry, looked up): as the sequence (Q9BQA1 whole entry, further chain) above

[15] = target: T1, von Hippel-Lindau disease tumor suppressor/Protein arginine N-methyltransferase 5; assay: Induction of VHL-mediated PRMT5 degradation in human MCF7 cells incubated for 6 days by Western blot analysis relative to control; assay type: cell-based; conditions: time 6.0 day; in short: as §1
Target sequence in this assay (O14744 whole entry, looked up): as the sequence (O14744 whole entry, looked up) above
Target sequence in this assay (P40337 whole entry, looked up): as the sequence (P40337 whole entry, looked up) above

A 172 [16] = assay: Antiproliferative activity against human A172 cells assessed as reduction in cell viability supplemented with fresh medium containing compound every other day for 6 days by CellTiter-Glo assay; assay type: functional, cell-based; conditions: dose microM 0.1-10, time 6.0 day; in short: as §2
[17] = target: T1, von Hippel-Lindau disease tumor suppressor/Protein arginine N-methyltransferase 5; assay: Induction of VHL-mediated PRMT5 degradation in human A549 cells at 5 uM incubated for 6 days by Western blot analysis; assay type: cell-based; conditions: time 6.0 day; in short: as §5
[18] = Plasma concentration in Swiss albino mouse at 150 mg/kg, ip administered as single dose measured at 2 hrs post dose by LC-MS/MS method; assay type: ADME, organism-based; in short: as §3
[19] = target: T1, von Hippel-Lindau disease tumor suppressor/Protein arginine N-methyltransferase 5; assay: Induction of VHL-mediated PRMT5 degradation in human HeLa cells at 5 uM incubated for 6 days by Western blot analysis; assay type: cell-based; conditions: time 6.0 day; in short: as §5
HeLa [20] = assay: Antiproliferative activity against human HeLa cells assessed as reduction in cell viability supplemented with fresh medium containing compound every other day for 6 days by CellTiter-Glo assay; assay type: functional, cell-based; conditions: dose microM 0.1-10, time 6.0 day; in short: as §2
[21] = target: T1, von Hippel-Lindau disease tumor suppressor/Protein arginine N-methyltransferase 5; assay: Induction of VHL-mediated PRMT5 degradation in human MCF7 cells assessed as PRMT5 level at 5 uM incubated for 7 days in presence of proteasome inhibitor MG-132 by Western blot analysis relative to control; assay type: cell-based; conditions: time 7.0 day
A549 [22] = assay: Antiproliferative activity against human A549 cells assessed as reduction in cell viability supplemented with fresh medium containing compound every other day for 6 days by CellTiter-Glo assay; assay type: functional, cell-based; conditions: dose microM 0.1-10, time 6.0 day; in short: as §2
[23] = target: T1, von Hippel-Lindau disease tumor suppressor/Protein arginine N-methyltransferase 5; assay: Induction of VHL-mediated PRMT5 degradation in human MCF7 cells assessed as PRMT5 level at 5 uM incubated for 7 days by Western blot analysis relative to control; assay type: cell-based; conditions: time 7.0 day
[24] = target: T1, von Hippel-Lindau disease tumor suppressor/Protein arginine N-methyltransferase 5; assay: Induction of VHL-mediated PRMT5 degradation in human MCF7 cells assessed as PRMT5 level at 5 uM incubated for 7 days in presence of VH-298 by Western blot analysis relative to control; assay type: cell-based; conditions: time 7.0 day
[25] = target: T1, von Hippel-Lindau disease tumor suppressor/Protein arginine N-methyltransferase 5; assay: Induction of VHL-mediated PRMT5 degradation in human A172 cells at 5 uM incubated for 6 days by Western blot analysis; assay type: cell-based; conditions: A 172, time 6.0 day; in short: as §5
[26] = target: T1, von Hippel-Lindau disease tumor suppressor/Protein arginine N-methyltransferase 5; assay: Induction of VHL-mediated PRMT5 degradation in human MCF7 cells at 5 uM supplemented with fresh medium containing compound every 2 days for 5 days by LC-MS based LFQ global proteomics analysis; assay type: cell-based; conditions: time 5.0 day; in short: as §4
[27] = target: T1, von Hippel-Lindau disease tumor suppressor/Protein arginine N-methyltransferase 5; assay: Induction of VHL-mediated PRMT5 degradation in human MCF7 cells incubated for 6 days by Western blot analysis; assay type: cell-based; in short: as §1
[28] = target: T1, von Hippel-Lindau disease tumor suppressor/Protein arginine N-methyltransferase 5; assay: Induction of VHL-mediated PRMT5 degradation in human MCF7 cells assessed as recovery of PRMT5 level at 5 uM incubated for 6 days followed by compound wash out and measured up to 48 hrs by Western blot analysis; assay type: cell-based; conditions: time 6.0 day
In short: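 Washout: MCF-7 cells treated 6 d with 5 μM, compound removed, and PRMT5 immunoblotted at 0, 12, 24 and 48 h after washout.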

[29] = target: T1, von Hippel-Lindau disease tumor suppressor/Protein arginine N-methyltransferase 5; assay: Induction of VHL-mediated PRMT5 degradation in human MCF7 cells assessed as PRMT5 level at 5 uM incubated for 7 days in presence of EPZ015666 by Western blot analysis relative to control; assay type: cell-based; conditions: time 7.0 day

Compound: Cc1ncsc1-c1ccc(CNC(=O)[C@@H]2C[C@@H](O)CN2C(=O)[C@@H](NC(=O)COCC(=O)N2CC(Nc3cc(C(=O)NC[C@H](O)CN4CCc5ccccc5C4)ncn3)C2)C(C)(C)C)cc1
- Activity [1]: inactive

Compound: Cc1ncsc1-c1ccc(CNC(=O)[C@@H]2C[C@@H](O)CN2C(=O)[C@@H](NC(=O)CCOCCOCCOCCC(=O)N2CC(Nc3cc(C(=O)NC[C@H](O)CN4CCc5ccccc5C4)ncn3)C2)C(C)(C)C)cc1
- Activity [1]: inactive

Compound: O=C(NC[C@H](O)CN1CCc2ccccc2C1)c1cc(NC2COC2)ncn1
- Activity [2]: inactive
- Activity [3]: Dose-dependent effect
- Activity (Jurkat [4]): Active
- Activity (HeLa [5]): Active
- Activity (A 172 [6]): Active
- Activity (A549 [7]): Active

Compound: Cc1ncsc1-c1ccc([C@H](C)NC(=O)[C@@H]2C[C@@H](O)CN2C(=O)[C@@H](NC(=O)COCCOCCOCCOCCOCC(=O)N2CC(Nc3cc(C(=O)NC[C@H](O)CN4CCc5ccccc5C4)ncn3)C2)C(C)(C)C)cc1
- Activity (Jurkat [8]): Dose-dependent effect
- concentration at 12 h [9]: > 100 nM
- Activity (MCF7): Dose-dependent effect
- Activity [10]: Non-Toxic
- Activity [11]: Active
- fold change (FC) [12]: 0.59
- IC50 (PRMT5/MEP50 complex): 18 nM
- Activity [13]: Active
- Activity [14]: Active
- Emax [15]: 74%
- Activity (A 172 [16]): Dose-dependent effect
- Activity [17]: Active
- Activity [3]: Dose-dependent effect
- concentration at 2 h [18]: 14 µM
- Activity [19]: Active
- Activity (HeLa [20]): Dose-dependent effect
- fold change (FC) [21]: 0.51
- Activity (A549 [22]): Dose-dependent effect
- fold change (FC) [23]: 0.32
- fold change (FC) [24]: 0.53
- Activity [25]: Active
- Activity [26]: Active
- DC50 [27]: 1100 nM
- Activity ([27]; time 6.0 day): Dose-dependent effect
- Activity [28]: Active
- fold change (FC) [29]: 0.61
